Source: PubChem (Sanford-Burnham Center for Chemical Genomics)
Shown are actives, neighbours in structure and some others; about 3% of the full set was active somewhere.
SENP6 inh: SENP6 protease inhibition; Recombinant SENP6 catalytic domain, aminoluciferin luminescence; inhibition, % at 10 µM; 330,000 compounds, 1.8% hits; AID 2599;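 active = inhibition above about 50% at the single tested dose, limit read from the data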
Apaf-1 inh: blocks human Apaf-1 apoptosome activity; O14727; reconstituted apoptosome caspase-3 activity, DEVD-Rh110 fluorescence; inhibition, % at 20 µM; 330,000 compounds, 0.71% hits; active = inhibition of at least 40% at 20 µM
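Medium: Hepes buffer, pH 7.5 / System: biochemical Apaf-1 apoptosome reconstitution / Measured by: Rh110 fluorescence, excitation 480 nm, emission 540 nm / Times: compound with Apaf-1, dATP, procaspase-3 30 min, then 50 min reaction, room temperature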
SENP8 block-1: SENP8 (human) protease inhibition. Q96LD8. recombinant SENP8, Nedd8 substrate fluorescence. inhibition, % at 20 µM. 360,000 compounds, 0.64% hits; in the data active = inhibition mostly above about 40%, no sharp cut-off; inactive = mostly below about 27%
SENP8 block-2: inhibitors of human SENP8 protease; Q96LD8; purified SENP8, Z-RLRGG-aminoluciferin cleavage, luminescence; inhibition, % at 10 µM; 330,000 compounds, 1.2% hits; in the data active = inhibition above about 50%
UBC13 polyUb: human UBC13 polyubiquitination inhibition; P61088; 330,000 compounds, 0.47% hits; inhibition, % at 20 µM; UBC13 polyubiquitin chain formation, TR-FRET; in the data active = inhibition above about 45%, passing the limit was not always enough; inconclusive = no clear call, values can overlap the other calls
Target sequence (P61088 whole entry, looked up): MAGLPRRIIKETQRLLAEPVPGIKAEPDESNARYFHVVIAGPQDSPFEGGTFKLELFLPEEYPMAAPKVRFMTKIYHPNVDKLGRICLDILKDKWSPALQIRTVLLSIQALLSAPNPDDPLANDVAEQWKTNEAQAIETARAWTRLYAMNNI
SENP7 inh: SENP7 protease inhibition. Q9BQF6. recombinant SENP7, Z-RLRGG-aminoluciferin luminescence, 40 min. inhibition, % at 5 µM. 330,000 compounds, 1.5% hits. AID 434973;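 active = inhibition above about 50% at the single test dose, limit read from the data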
Target sequence (Q9BQF6 706-1050 limits assumed): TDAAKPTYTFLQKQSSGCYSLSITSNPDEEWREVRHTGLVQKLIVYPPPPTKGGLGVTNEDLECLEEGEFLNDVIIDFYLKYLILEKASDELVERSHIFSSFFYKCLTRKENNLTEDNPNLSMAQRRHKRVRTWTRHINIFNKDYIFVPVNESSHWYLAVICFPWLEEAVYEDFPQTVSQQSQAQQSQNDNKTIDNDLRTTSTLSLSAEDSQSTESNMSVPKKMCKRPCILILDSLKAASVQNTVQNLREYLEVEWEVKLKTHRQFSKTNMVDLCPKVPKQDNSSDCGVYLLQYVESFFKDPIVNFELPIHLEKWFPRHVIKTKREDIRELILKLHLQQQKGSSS
SENP8 conf: confirmation of human SENP8 protease inhibitors. inhibition, % at 12.5 µM. Recombinant SENP8, Z-RLRGG-aminoluciferin luminescence, 60 min. AID 488912. shares compounds with SENP7 inh. 6,200 compounds, 40% hits;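 active = mean inhibition across replicates above about 50%, limit read from the data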
SENP6 conf: confirmation of human SENP6 protease inhibitors. shares compounds with SENP7 inh. recombinant SENP6, Z-RLRGG-aminoluciferin luminescence. inhibition, % at 12.5 µM. 6,200 compounds, 58% hits. AID 488915
SENP7 confirm: human SENP7 inhibition, confirmed. shares compounds with SENP7 inh. inhibition, % at 12.5 µM. 6,200 compounds, 69% hits. recombinant SENP7, Z-RLRGG-aminoluciferin luminescence, 40 min
Casp3 select: inhibits human caspase-3 in SENP selectivity test | shares compounds with SENP7 inh | purified caspase-3, Z-DEVD-aminoluciferin luminescence, 60 min | inhibition, % at 12.5 µM | 6,200 compounds, 60% hits | AID 488918;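 active = mean inhibition above about 50%, limit read from the data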
Target sequence (P42574 28-227 limits assumed): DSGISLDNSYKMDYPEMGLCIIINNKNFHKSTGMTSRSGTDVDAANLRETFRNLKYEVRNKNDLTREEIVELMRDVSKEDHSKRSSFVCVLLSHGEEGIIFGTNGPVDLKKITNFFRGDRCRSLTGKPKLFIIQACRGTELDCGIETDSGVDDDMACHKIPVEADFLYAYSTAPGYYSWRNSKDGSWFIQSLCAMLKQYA
Luc interf: counter-screen for SENP inhibitors: luminescence interference. shares compounds with SENP7 inh. Pre-incubated SENP8/Z-RLRGG-aminoluciferin, luciferase luminescence interference. inhibition, % at 12.5 µM. 6,200 compounds, 39% hits. AID 488919;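 active = mean inhibition above about 50% when retested at one dose, limit read from the data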
Of the large screens only hits and unclear results are named; the others gave an inactive call (follow-up assays come after a bar, where shown).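 The calls were made as follows, unless noted: active = mean inhibition above about 50% in the one-dose retest (limit read from the data); inactive = the rest.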

Cc1ccccc1CSCC1Nc2ccc(C(=O)NCCc3ccccc3)cc2NC1=O (stereo not given)	none (no result: SENP6 inh, Apaf-1 inh, SENP8 block-2, UBC13 polyUb, SENP7 inh)
COCCn1c(C)cc(C2=NNC(=NC3CC3)SC2)c1C	SENP6 inh 75, SENP8 block-2 82 | SENP8 conf 95 | SENP6 conf 96 | SENP7 confirm 101 | Casp3 select 98 | Luc interf 68
O=C(c1[nH]c(C(F)(F)F)nc1-c1ccccc1)N1CCC2(CC1)C(=O)NCN2c1ccccc1	none (no result: SENP6 inh, Apaf-1 inh, SENP8 block-2, UBC13 polyUb, SENP7 inh)
CC(C)(C)c1ccc(/C=C/C(=O)Nc2nncs2)cc1	SENP7 inh 79 | SENP8 conf inactive | SENP6 conf inactive | SENP7 confirm inactive | Casp3 select inactive | Luc interf inactive
CC(C)c1ccc(/C=N/Nc2ccc(C(=O)O)cc2)cc1	SENP6 inh 98, SENP8 block-2 97, SENP7 inh 101 | SENP8 conf 99 | SENP6 conf 100 | SENP7 confirm 103 | Casp3 select 97 | Luc interf 99
COc1cc(-c2nnc(COC(=O)c3ccc([N+](=O)[O-])o3)o2)cc(OC)c1OC	none (no result: SENP6 inh, Apaf-1 inh, SENP8 block-2, UBC13 polyUb, SENP7 inh)
COc1ccccc1N1C(=O)c2cccc3cccc(c23)C1=O	none
c1ccc(Nc2nc(NCC3CCCO3)c3ccccc3n2)cc1 (stereo not given)	none
COc1cccc(NC(=O)c2ncc(Cl)c(Cl)c2Cl)c1	SENP6 inh 70, SENP8 block-2 87, SENP7 inh 90 | SENP8 conf inactive | SENP6 conf 89 | SENP7 confirm 101 | Casp3 select 91 | Luc interf inactive
COc1ccccc1C(=O)Nc1nnc(-c2ccc(F)cc2)s1	none
Nn1c(-c2cccs2)nc2sc3c(c2c1=O)CCCC3	SENP6 inh 90, SENP8 block-2 71, SENP7 inh 59 | SENP8 conf inactive | SENP6 conf 70 | SENP7 confirm 90 | Casp3 select 60 | Luc interf inactive
COc1ccc(NC(=O)c2cc(C3CCCCN3S(=O)(=O)c3ccc(F)cc3F)on2)c(C)c1 (stereo not given)	none (no result: SENP6 inh, Apaf-1 inh, SENP8 block-2, UBC13 polyUb, SENP7 inh)
Nc1cc(C2CCCC2)nn1-c1ccccc1	SENP6 inh 62 | SENP8 conf inactive | SENP6 conf inactive | SENP7 confirm 77 | Casp3 select 81 | Luc interf 55
Cc1cc(C)c(O)c(-c2cc(C(=O)Nc3cccnc3)[nH]n2)c1	SENP6 inh 68 | SENP8 conf inactive | SENP6 conf inactive | SENP7 confirm 73 | Casp3 select inactive | Luc interf inactive
CCCCCN1C=CC(=C2C(=O)c3ccccc3C2=O)C=C1	SENP6 inh 96, SENP8 block-2 96, SENP7 inh 97 | SENP8 conf 94 | SENP6 conf 96 | SENP7 confirm 100 | Casp3 select 96 | Luc interf inactive
NC(=O)c1[nH]cnc1N=NN(CCO)Cc1ccccc1	none (no result: SENP6 inh, Apaf-1 inh, SENP8 block-2, UBC13 polyUb, SENP7 inh)
Cc1cc(NC(=O)Nc2ccccc2F)ccc1Br	SENP6 inh 80, SENP8 block-2 88, SENP7 inh 95 | SENP8 conf 76 | SENP6 conf 92 | SENP7 confirm 102 | Casp3 select 86 | Luc interf 64
c1ccc(-c2ccc(-n3ccnc3)cc2)cc1	SENP6 inh 53 | SENP8 conf inactive | SENP6 conf inactive | SENP7 confirm 72 | Casp3 select 56 | Luc interf 63
CC(=O)Nc1ccc(N/C=C/C(=O)c2ccco2)cc1	none
O=C1C=C(C#Cc2ccccc2)C[C@@H](c2ccc(F)cc2)C1	none (no result: SENP6 inh, Apaf-1 inh, SENP8 block-2, UBC13 polyUb, SENP7 inh)
C[C@@H]1CN([C@@H](C)CO)C(=O)CCCn2cc(nn2)CO[C@H]1CN(C)S(=O)(=O)c1ccc(Cl)cc1	none (no result: SENP6 inh, Apaf-1 inh, SENP8 block-2, UBC13 polyUb, SENP7 inh)
CC[C@@H](C)[C@@H](CO)NC(=O)[C@H]1O[C@@H](n2cnc3c(N)ncnc32)[C@H](O)[C@@H]1O	none (no result: SENP6 inh, Apaf-1 inh, SENP8 block-2, UBC13 polyUb, SENP7 inh)
Nc1ccc(C(=O)N/N=C\c2ccc(OC(=O)c3ccccc3Cl)cc2)cc1	none
COc1c(O)cc2oc(-c3ccc(O)cc3)cc(=O)c2c1O	SENP6 inh 57, SENP7 inh 59 | SENP8 conf 63 | SENP6 conf 60 | SENP7 confirm 88 | Casp3 select 71 | Luc interf 71
COc1ccccc1N1CCN(C2=Nc3cccc4cccc2c34)CC1	none
C=CCN(c1ccc(F)cc1)S(=O)(=O)c1cc(C(=O)NC2CC2)ccc1Cl	none (no result: SENP6 inh, Apaf-1 inh, SENP8 block-2, UBC13 polyUb, SENP7 inh)
O=[N+]([O-])c1ccc(O)c(N=Cc2sc3ccccc3c2O)c1	none (no result: SENP6 inh, Apaf-1 inh, SENP8 block-2, UBC13 polyUb, SENP7 inh)
CCN1C(=O)CC(C(C)C)N(C2CCCC2)c2nc(Nc3ccc(C(=O)NC4CCN(C)CC4)cc3OC)ncc21 (stereo not given)	none (no result: SENP6 inh, Apaf-1 inh, SENP8 block-2, UBC13 polyUb, SENP7 inh)
CN1CCN(CCCN2c3ccccc3Sc3ccc(S(=O)(=O)N(C)C)cc32)CC1	none
Cc1cccc(NC(=O)c2cc(-c3cc(C)cc(C)c3O)n[nH]2)c1	none
COc1ccc(OC(=O)c2ccc3nsnc3c2)cc1	SENP7 inh 59 | SENP8 conf inactive | SENP6 conf inactive | SENP7 confirm inactive | Casp3 select inactive | Luc interf inactive
O=C(Nc1ccc(N2CCOCC2)cc1)c1cc2ccccc2o1	SENP6 inh 70 | SENP8 conf inactive | SENP6 conf inactive | SENP7 confirm 82 | Casp3 select 69 | Luc interf inactive
O=C(Nc1ccc2ccccc2c1)c1ccc(Cl)cc1Cl	SENP6 inh 68, SENP8 block-2 55, SENP7 inh 85 | SENP8 conf inactive | SENP6 conf 54 | SENP7 confirm 50 | Casp3 select 55 | Luc interf inactive
COCCn1c(=S)[nH]c2cc(C(=O)NCCCN3CCOCC3)ccc2c1=O	none
COc1cc(OC)cc(C(=O)Nc2ccc([N+](=O)[O-])cn2)c1	SENP7 inh 80.6 | SENP8 conf inactive | SENP6 conf inactive | SENP7 confirm inactive | Casp3 select inactive | Luc interf inactive
COC(=O)C(C(=O)OC)c1cc2c(cc1CNS(=O)(=O)c1ccc(C)cc1)OCO2	none (no result: SENP6 inh, Apaf-1 inh, SENP8 block-2, UBC13 polyUb, SENP7 inh)
Cc1cc(C(=O)NNC(=O)Nc2ccccc2)no1	none
CC(=O)Nc1cccc(C(=O)OCC(=O)c2ccccc2Cl)c1	SENP7 inh 61.4 | SENP8 conf 72.2 | SENP6 conf inactive | SENP7 confirm 89.2 | Casp3 select 69.9 | Luc interf 73.6
